Experimental data taken from ChEMBL document CHEMBL1781999, “Lead optimization of aryl and aralkyl amine-based triazolopyrimidine inhibitors of Plasmodium falciparum dihydroorotate dehydrogenase with antimalarial activity in mice” (J Med Chem, 2011).
Active and inactive are the calls of the source. The rule behind the calls is not given here.

Tests used:
[1] = AUC (0 to infinity) in Sprague-Dawley rat at 18.6 mg/kg, po by LC-MS analysis; format: ADME, organism-based; set-up: time infinity, dose 18.6 mg/kg, route oral; settings: plasma
In short: (§1)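 Overnight-fasted male Sprague Dawley rats (n=2 per compound) gavaged with an aqueous suspension (DMSO, cellulose, benzyl alcohol, Tween 80 in water); food returned 4 h post-dose. Arterial blood via carotid cannula up to 24 h into heparinized tubes with stabilization cocktail. Plasma acetonitrile-precipitated, LC-MS against blank-plasma standards. AUC by non-compartmental analysis; Cmax read from profiles.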

[2] = test system: Plasmodium berghei ANKA; assay: Antimalarial activity against Plasmodium berghei ANKA NK65 infected in Swiss Webster mouse assessed as complete cure of animal at 100 mg/kg, po bid measured on day 9 by light microscopic analysis; format: functional, organism-based; set-up: dose 100 mg/kg
[3] = Cmax in Sprague-Dawley rat at 18.6 mg/kg, po by LC-MS analysis; format: ADME, organism-based; set-up: dose 18.6 mg/kg, route oral; settings: in vivo; in short: as §1
[4] = Terminal elimination half life in Sprague-Dawley rat at 18.6 mg/kg, po by LC-MS analysis; format: ADME, organism-based; set-up: dose 18.6 mg/kg, route oral; settings: in vivo, read-out: beta t1/2 (converted)
In short: (§2)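 Overnight-fasted male Sprague Dawley rats (n=2 per dose). IV dosing was a 10 min jugular infusion in a solution vehicle of DMSO and acid with Captisol or Tween/glucose, depending on compound; oral dosing was by gavage as a suspension.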

[5] = Oral bioavailability in Sprague-Dawley rat at 18.6 mg/kg by LC-MS analysis; format: ADME, organism-based; settings: in vivo
In short: (§3)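 Overnight-fasted male Sprague Dawley rats, dosed orally by gavage as an aqueous suspension, n=2. Arterial blood taken via carotid cannula up to 24 h; plasma measured by LC-MS. %F = mean dose-normalized oral AUC0-24h versus IV AUC0-24h at the higher IV dose (5 mg/kg or 3 mg/kg, depending on compound); treated as an estimate.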

[6] = test system: Rattus norvegicus; assay: Terminal elimination half life in Sprague-Dawley rat at 0.9 mg/kg, iv by LC-MS analysis; format: ADME, organism-based; set-up: dose 0.9 mg/kg, route intravenous; settings: in vivo; in short: as §2
[7] = test system: Rattus norvegicus; assay: Volume of distribution at steady state in Sprague-Dawley rat at 2.9 mg/kg, iv by LC-MS analysis; format: ADME, organism-based; set-up: dose 2.9 mg/kg, route intravenous; settings: in vivo; in short: as §2
[8] = test system: Rattus norvegicus; assay: Volume of distribution at steady state in Sprague-Dawley rat at 0.9 mg/kg, iv by LC-MS analysis; format: ADME, organism-based; set-up: dose 0.9 mg/kg, route intravenous; settings: in vivo; in short: as §2
[9] = test system: Rattus norvegicus; assay: Terminal elimination half life in Sprague-Dawley rat at 2.9 mg/kg, iv by LC-MS analysis; format: ADME, organism-based; set-up: dose 2.9 mg/kg, route intravenous; settings: in vivo; in short: as §2
[10] = test system: Rattus norvegicus; assay: Volume of distribution at steady state in Sprague-Dawley rat at 1 mg/kg, iv by LC-MS analysis; format: ADME, organism-based; set-up: dose 1 mg/kg, route intravenous; settings: in vivo; in short: as §2
[11] = test system: Rattus norvegicus; assay: AUC (0 to infinity) in Sprague-Dawley rat at 20.1 mg/kg, po by LC-MS analysis; format: ADME, organism-based, Plasma; set-up: time infinity, dose 20.1 mg/kg, route oral; settings: in vivo; in short: as §1
[12] = test system: Rattus norvegicus; assay: Terminal elimination half life in Sprague-Dawley rat at 1 mg/kg, iv by LC-MS analysis; format: ADME, organism-based; set-up: dose 1 mg/kg, route intravenous; settings: in vivo; in short: as §2
[13] = test system: Plasmodium berghei ANKA; assay: Antimalarial activity against Plasmodium berghei ANKA NK65 infected in Swiss Webster mouse assessed as complete reduction of parasitemia level at 50 mg/kg, po bid administered for 4 days measured 24 hrs after last dose by light microscopic analysis; format: functional, organism-based; set-up: dose 50 mg/kg
[14] = test system: Plasmodium berghei ANKA; assay: Antimalarial activity against Plasmodium berghei ANKA NK65 infected in Swiss Webster mouse assessed as complete reduction of parasitemia level at 100 mg/kg, po qd administered for 4 days measured 24 hrs after last dose by light microscopic analysis; format: functional, organism-based; set-up: dose 100 mg/kg
In short: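 Female Swiss Webster mice, 8-10 weeks old (20-22 g), infected intraperitoneally with 2 × 10^7 P. berghei NK65 ANKA-infected erythrocytes. Oral doses in CMC vehicle (200 μL), first given 3 h post-infection, then at 24, 48 and 72 h. Parasitemia followed daily from 24 h by light microscopy at 1000× oil immersion, counting ≥10 fields of >100 erythrocytes. Mice losing ≥20% body weight were euthanized.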

[15] = test system: Rattus norvegicus; assay: Cmax in Sprague-Dawley rat at 20.1 mg/kg, po by LC-MS analysis; format: ADME, organism-based; set-up: dose 20.1 mg/kg, route oral; settings: in vivo; in short: as §1
[16] = test system: Rattus norvegicus; assay: Terminal elimination half life in Sprague-Dawley rat at 5.1 mg/kg, iv by LC-MS analysis; format: ADME, organism-based; set-up: dose 5.1 mg/kg, route intravenous; settings: in vivo; in short: as §2
[17] = Antimalarial activity against Plasmodium berghei ANKA NK65 infected in po dosed Swiss Webster mouse assessed as reduction of parasitemia level administered qd for 4 days measured 24 hrs after last dose by light microscopic analysis; format: functional
[18] = test system: Rattus norvegicus; assay: Terminal elimination half life in Sprague-Dawley rat at 20.1 mg/kg, po by LC-MS analysis; format: ADME, organism-based; set-up: dose 20.1 mg/kg, route oral; settings: in vivo; in short: as §2
[19] = test system: Rattus norvegicus; assay: Volume of distribution at steady state in Sprague-Dawley rat at 5.1 mg/kg, iv by LC-MS analysis; format: ADME, organism-based; set-up: dose 5.1 mg/kg, route intravenous; settings: in vivo; in short: as §2
[20] = test system: Rattus norvegicus; assay: Oral bioavailability in Sprague-Dawley rat at 20.1 mg/kg by LC-MS analysis; format: ADME, organism-based; settings: in vivo; in short: as §3

| SMILES | AUC(0-inf) [1] [µM·h] | Activity [2] | Cmax [3] [µM] | half-life [4] [h] | bioavailability [5] [%] | beta t1/2 [6] [h] | Vdss [7] [L/kg] | Vdss [8] [L/kg] | beta t1/2 [9] [h] | Vdss [10] [L/kg] | AUC [11] [µM·min] | beta t1/2 [12] [h] | Activity [13] | Activity [14] | Cmax [15] [µM] | beta t1/2 [16] [h] | ED50 [17] [mg/kg] | beta t1/2 [18] [h] | Vdss [19] [L/kg] | F [20] [%] |
| --- | --- | --- | --- | --- | --- | --- | --- | --- | --- | --- | --- | --- | --- | --- | --- | --- | --- | --- | --- | --- |
| Cc1cc(Nc2cc(F)c(C(F)(F)F)c(F)c2)n2ncnc2n1 | 1250 | inactive | 34.3 | 17.6 | > 100 | 1.6 | 0.5 | 0.4 | 4.5 | – | – | – | – | – | – | – | – | – | – | – |
| Cc1cc(Nc2ccc(S(F)(F)(F)(F)F)cc2)n2ncnc2n1 | – | – | – | – | – | – | – | – | – | 1.4 | 101693 | 11.4 | inactive | inactive | 31 | 14.5 | 17 | 33 | 1.5 | > 100 |
